Here are results for five molecules from ChEMBL document CHEMBL6083216, “Rational design and in vitro testing of new urease inhibitors to prevent urinary catheter blockage” (RSC Med Chem, 2024).

Each structure is given as a SMILES string.

For data set [1], the system named is Proteus mirabilis. As to the kind of experiment: Potency index, ratio of acetohydroxamic acid IC50 to test compound IC50 for inhibition of Proteus mirabilis B4 urease activity using urea as substrate incubated for 30 mins by absorbance based assay. In short, it runs like this:
(§1)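 Berthelot ammonia assay with whole-cell P. mirabilis B4, grown overnight in LB at 37 °C, pelleted and resuspended in PBS (0.004 mg mL−1 in phosphate buffer). Cells incubated with compound (10-fold dilutions) and 50 mM urea for 30 min at 37 °C. Phenol/nitroprusside and NaOH/hypochlorite reagents added, 30 min at 37 °C, A636 read. Activity normalised to controls; IC50 by non-linear regression; n = 6.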

Data set [2] in a line: Inhibition of Proteus mirabilis B4 urease activity using urea as substrate incubated for 30 mins by absorbance based assay. In short, it runs like this:
as §1

The test system of data set [3] is HepG2. As to the kind of experiment: Cytotoxicity against human HepG2 cells assessed as effect on cell survival at <1.25 mM measured for 24 hrs by MTT assay. The class given is toxicity, cell-based. The settings on record: hepg2, 24 h, 1250 µM. The method in brief: (§2)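 HepG2 cells in complete DMEM at 37 °C, 5% CO2, seeded at 1 × 10^4 cells per well. Compounds diluted serially from 10 mM with 1% DMSO in DMEM; 24 h exposure. MTT (1 mg mL−1) for 60 min at 37 °C, dissolved in isopropanol, absorbance read at 590 nm (reference 620 nm). % survival relative to untreated cells; three biological repeats.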

The next data set concerns Escherichia coli. As to the kind of experiment: Antibacterial activity against Escherichia coli NSM59 assessed as inhibition of bacterial growth incubated for 18 hrs by absorbance based plate reader analysis. Format: functional, organism-based. In short, it runs like this:
(§3)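 Broth microdilution in LB: compound in sterile water with 5% (v/v) DMSO, two-fold serial dilutions; subculture at 1 × 10^6 CFU mL−1 added. 37 °C for 18 h, shaken 10 s before each OD600 reading taken at intervals. MIC read visually at 18 h and from growth curves as lowest concentration inhibiting growth. Wells with broth only and with bacteria only as controls.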

Data set [4] in a line: Hemolytic activity in human erythrocytes at 0.080 to 5 mM incubated for 1 hrs by absorbance based assay. The class given is toxicity, cell-based. The settings on record: erythrocyte, 5000 µM, dose 0.08-5 mM. The method in brief:
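Pooled heparinised whole blood from three donors; erythrocytes washed three times in saline and diluted to 1% (v/v). Incubated with compound (5–0.08 mM, serial dilution of a 10 mM stock with 1% DMSO in PBS) for 1 h at 37 °C with rotation. Saline and 1% triton as controls. Supernatant absorbance read at 404 nm; % haemolysis relative to lysed cells.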

Data set [5] relates to HepG2. As to the kind of experiment: Cytotoxicity against human HepG2 cells assessed as effect on cell survival at 10 mM measured within 24 hrs by MTT assay. Format: toxicity, cell-based. The conditions noted are these: hepg2, 24 h, 10000 µM. The method in brief:
as §2

In data set [6] the test system is Proteus mirabilis. As to the kind of experiment: Antibacterial activity against Proteus mirabilis assessed as inhibition of bacterial growth incubated for 18 hrs by absorbance based plate reader analysis. The class given is functional, organism-based. The method in brief:
as §3

Turning to `NC(=S)NCc1ccccc1`, the Ratio IC50 in the data set on Proteus mirabilis [1] was determined as 1.61. Moreover, in data set [2], the IC50 was 2.27 10^-5mol/dm3.

For `S=C(NCc1cccnc1)NCc1cccnc1`, the Activity entry in the data set on HepG2 [3] is “Non-toxic”; in the data set on Escherichia coli, “Moderate_effect”; in data set [4] it was “Non-toxic”; with HepG2 [5], “Toxic”; in the data set with Proteus mirabilis [6], “Moderate_effect”. In addition, the Ratio IC50 in the data set with Proteus mirabilis [1] came out at 26.1. In addition, the IC50 in data set [2] is reported as 1.4 10^-6mol/dm3.

For the molecule `CC(=O)NO` [ACETOHYDROXAMIC ACID], the Activity result is recorded as “Non-toxic” in the data set on HepG2 [3]; “Moderate_effect” with Escherichia coli; “Non-toxic” in data set [4]; “Toxic” in the data set with HepG2 [5]; “Moderate_effect” in the data set with Proteus mirabilis [6]. Also, the IC50 in data set [2] is reported as 3.66 10^-5mol/dm3.

Turning to `NC(=S)Nc1ccccc1` [PHENYLTHIOUREA], the Ratio IC50 with Proteus mirabilis [1] is 0.002. Moreover, in data set [2], the IC50 was 9.66 10^-6mol/dm3.

Consider `O=c1c(O)c(-c2ccc(O)c(O)c2)oc2cc(O)cc(O)c12` [QUERCETIN], for which the Ratio IC50 in the data set with Proteus mirabilis [1] stood at 0.001. Further, in data set [2], the IC50 is 8.66 10^-7mol/dm3.
